Compounds with a hit are over-represented: about 1.8% of the library has one in this group of screens.
Jurkat NFkB inh = inhibitors of the PMA/ionomycin-induced NF-kB reporter in Jurkat cells | AID 435003 | actives 0.53% (n = 330,000) | inhibition, % at 4 µM | PMA/ionomycin-induced NF-kB luciferase reporter, luminescence; in the data active = inhibition above about 50%
UPR CHOP act = apoptotic UPR (CHOP) activation | activation, % at 10 µM | actives 0.34% (n = 330,000) | CHO-CHOP luciferase reporter, luminescence; percent of tunicamycin response over DMSO baseline | AID 449763;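 active = at 10 µM dose, activation of 40% or more, normalized to positive control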
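Test system: CHO-CHOP cells, stable luciferase reporter of PERK-eIF2a-CHOP signalling | Quantity: 500 CHO-CHOP cells per well | Buffer or medium: F12 plus 10% serum | Compound dosing: 10 µM single point, 0.5% DMSO | Schedule: 6 h compound treatment, 37 °C | Signal: Luciferase luminescence | Control set: Tunicamycin high control, DMSO low control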
697 NFkB inh = inhibitors of the PMA/ionomycin-induced NF-kB reporter in 697 B cells; 697 B-cell NF-kB luciferase reporter, 16 h; inhibition, % at 4 µM; actives 0.33% (n = 330,000); in the data active = inhibition above about 35%
CRFBP-R2 block = CRF-BP/CRF-R2 complex antagonism | HEK293 CRF-R2/CRF-BP, CRF-induced calcium fluorescence | inhibition, % at 11.8 µM | actives 0.59% (n = 350,000);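 active = inhibition of the ligand-induced calcium signal above about 50% at the single tested concentration, limit read from the data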
XBP1 UPR activ = adaptive UPR (XBP1) activation; CHO-XBP1 luciferase reporter, IRE1-XBP1 UPR activation, luminescence; percent of tunicamycin response, DMSO as zero; activation, % at 20 µM; actives 0.33% (n = 330,000); AID 463104;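 active = versus positive control, 20 µM dose yields 30% or more activation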
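Material: CHO-XBP1 cells stably carrying IRE1-XBP1-driven luciferase reporter | Medium: F12 with 10% serum | Compound dosing: 20 µM single concentration, DMSO 1% | Incubation: Overnight seeding at 37 °C, 6 h compound treatment at 37 °C | Detection: Steady-Glo luminescence read | Read-out basis: % activation of reporter signal versus tunicamycin and DMSO controls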
Jurkat NFkB conf = lowers PMA/ionomycin-induced NF-kB signal in Jurkat cells; inhibition, % at 4 µM; shares compounds with Jurkat NFkB inh; Jurkat NF-kB luciferase, 16 h; actives 27% (n = 2,700);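 active = inhibition reaching about 45% at 4 µM in either replicate, limit read from the data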
Large screens that a line does not name were inactive (follow-up assays come after a bar, where shown).

O=C(O)c1ccc(N2C(=O)c3[nH]nc(-c4ccccc4)c3C2c2ccccc2)cc1 (centres undefined)	none
CN(C)CCCNc1nc(-c2ccccc2)nc2ccccc12	none
O=c1[nH]c(C2CCCN(S(=O)(=O)c3ccc(F)cc3)C2)nc2c1nnn2Cc1ccc(F)cc1 (centres undefined)	none
Nn1c(SCC(=O)NNC(=O)c2ccccc2)nnc1-c1ccccc1F	none
O=C(Nc1ccc(Br)cc1)NC1CCCCCCC1	none | Jurkat NFkB conf inactive
COCCn1c(SCC(=O)Nc2cc(C)cc(C)c2)nc2ccccc2c1=O	none
N/C(=C\C(=O)c1cc(Cl)ccc1O)C(Cl)(Cl)Cl	Jurkat NFkB inh 64 | Jurkat NFkB conf inactive
CCOc1cc(C(=O)N/N=C/C(Br)=C/c2ccccc2)cc(OCC)c1OCC	Jurkat NFkB inh 58 | Jurkat NFkB conf inactive
O=C(CN(c1cccc(C(F)(F)F)c1)S(=O)(=O)c1ccc(Cl)c([N+](=O)[O-])c1)NCc1ccccc1	none
COc1ccc(/C=N/Nc2cc(C)nc3ccc(OC)cc23)c(OC)c1	Jurkat NFkB inh 77 | Jurkat NFkB conf inactive
COc1ccccc1-c1cc(C(=O)N2CCOCC2)no1	none
CCc1ccc(NC(=O)C(=S)NC2CCCCC2)cc1	none | Jurkat NFkB conf inactive
Cc1nn(-c2ccccc2)c(C)c1/C=N/NC(=O)c1cc(-c2ccc(Br)s2)[nH]n1	Jurkat NFkB inh 62 | Jurkat NFkB conf inactive
COc1ccc(-c2csc(NC(=O)c3cccc(N4C(=O)CCC4=O)c3)n2)cc1C	none
Cc1ccc2oc3ccccc3c(=O)c2c1	none (no result: Jurkat NFkB inh, UPR CHOP act, 697 NFkB inh, XBP1 UPR activ)
COc1ccccc1CNC(=O)c1cccc(-c2ccc(C)c3ccccc23)n1	Jurkat NFkB inh 61 (no result: CRFBP-R2 block) | Jurkat NFkB conf inactive
c1cnc(SCCOc2ccc3c(c2)CCC3)nc1	none | Jurkat NFkB conf inactive
Nc1nc(Cl)cc(N2CCC(c3cc(-c4ccc(Cl)cc4)n[nH]3)CC2)n1	Jurkat NFkB inh 69.9 | Jurkat NFkB conf 63.3
O=C(/C=C/c1ccccn1)c1cc(Cl)cc(Cl)c1O	Jurkat NFkB inh 67 | Jurkat NFkB conf inactive
Cc1cc(C)cc(NC2=NC3(CCCCC3)N=C(N)N2)c1	Jurkat NFkB inh 66 | Jurkat NFkB conf inactive
O=C(N/N=C/c1ccccc1)c1ccco1	none
Cc1nc(-c2ccc(NC(=O)c3ccc(Br)o3)cc2)cs1	none | Jurkat NFkB conf inactive
CCOC(=O)N1CCC(NC(=O)c2ccc3c(c2)N(C)C(=O)/C(=C/c2cccc(OC)c2)S3)CC1	Jurkat NFkB inh 53 | Jurkat NFkB conf inactive
CC(C)NC(=O)Nc1ccc2c(c1)C(=O)N([C@H](C)CO)C[C@@H](C)[C@@H](CN(C)C(=O)NC1CCCCC1)O2	none
CC(=O)N1CCc2cc(S(=O)(=O)N3c4ccccc4CC3C)ccc21 (centres undefined)	Jurkat NFkB inh 53.3 | Jurkat NFkB conf inactive
CC(C)c1ccc(N(C(=O)c2snc(C(N)=O)c2N)C(C(=O)NC2CCCC2)c2ccncc2)cc1 (centres undefined)	none
COc1cccc(NC(=O)COc2coc(CN3CCc4ccccc4C3)cc2=O)c1	none
COc1cccc(CN(C)C(=O)c2cc(COc3ccc4ncccc4c3)on2)c1	Jurkat NFkB inh 52 | Jurkat NFkB conf inactive
COc1ccc(/C=C2\SC(=S)N(CCCC(=O)Nc3cccc(C(=O)O)c3)C2=O)cc1OC	none
Cc1nn(-c2ccccc2)c(C)c1/C=N/NC(=O)c1cc(-c2ccc(Cl)s2)[nH]n1	Jurkat NFkB inh 72 | Jurkat NFkB conf inactive
COc1ccc(-c2cc(-c3ccc(OC)cc3)c(C#N)c(SC)n2)cc1	none
COc1ccc(NC(=O)C(=S)NC2CCCCC2)cc1	none | Jurkat NFkB conf inactive
COc1ccc(C)cc1S(=O)(=O)N1CCCC(N2CCN(c3ccccc3)CC2)C1 (centres undefined)	none (no result: Jurkat NFkB inh, UPR CHOP act, 697 NFkB inh, XBP1 UPR activ)
CCC(=O)Oc1ccc(-c2cnc3ccccc3n2)cc1	none
C=C1C(=O)OC2C=C(CO)C3OC3C3OC3(C)CC(OC(=O)/C(=C/C)COC(C)=O)C12 (centres undefined)	none (no result: Jurkat NFkB inh, UPR CHOP act, 697 NFkB inh, XBP1 UPR activ)
COc1ccc(C(=O)Nc2ccc(N3CCOCC3)cc2)cc1S(=O)(=O)N1CCOCC1	none
COc1ccc(C[C@H](N)C(=O)N[C@H]2[C@@H](O)[C@H](n3cnc4c(N(C)C)ncnc43)O[C@@H]2CO)cc1	Jurkat NFkB inh 100 | Jurkat NFkB conf 88
COc1ccc(C(=O)c2ccc(OC)c(N)c2)cc1N	Jurkat NFkB inh 53 | Jurkat NFkB conf inactive
